Laboratory results as given in ChEMBL document CHEMBL1833916, “Synthesis and biological evaluation of 4-piperidinecarboxylate and 4-piperidinecyanide derivatives for T-type calcium channel blockers” (Bioorg Med Chem Lett, 2011).
Active and inactive are the calls of the source. The calls are words filed in the database; no cut-off is given here.

Tests used:
Rattus norvegicus [1] = assay: Antiallodynic activity in rat spinal nerve ligation model of neuropathic pain assessed as suppression of mechanical allodynia at 100 mg/kg, po after 5 hrs; assay type: functional, organism-based; parameters: dose 100 mg/kg
In short: (§1)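 Rats with induced neuropathic pain, dosed orally at 100 mg/kg (n = 5 per group), with gabapentin 100 mg/kg po as reference. Mechanical and cold allodynia were followed over days after nerve injury and hours after dosing. Significance was tested by unpaired t-test (P < 0.05).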

Rattus norvegicus [2] = assay: Antiallodynic activity in rat spinal nerve ligation model of neuropathic pain assessed as inhibition of cold allodynia at 100 mg/kg, po after 5 hrs; assay type: functional, organism-based; parameters: dose 100 mg/kg; in short: as §1
[3] = Metabolic stability in human hepatic microsomes at 1 uM after 60 mins by LC-MS/MS analysis; assay type: ADME, Liver; conditions: 1 h
In short: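 Human liver microsomes (0.5 mg/ml) with compound (1 μM) in 0.1 M potassium phosphate, pH 7.4, at 37 °C; started with β-NADPH (1.2 mM). Sampled at 0, 5, 15, 30 and 60 min, quenched with acetonitrile containing internal standard, analysed by LC–MS/MS. Reported as % parent remaining; mean of duplicate experiments.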

[4] = target: Voltage-gated inwardly rectifying potassium channel KCNH2 (Homo sapiens, UniProt Q12809); assay: Inhibition of human ERG by patch clamp assay
Sequence of Voltage-gated inwardly rectifying potassium channel KCNH2 (Q12809 whole entry): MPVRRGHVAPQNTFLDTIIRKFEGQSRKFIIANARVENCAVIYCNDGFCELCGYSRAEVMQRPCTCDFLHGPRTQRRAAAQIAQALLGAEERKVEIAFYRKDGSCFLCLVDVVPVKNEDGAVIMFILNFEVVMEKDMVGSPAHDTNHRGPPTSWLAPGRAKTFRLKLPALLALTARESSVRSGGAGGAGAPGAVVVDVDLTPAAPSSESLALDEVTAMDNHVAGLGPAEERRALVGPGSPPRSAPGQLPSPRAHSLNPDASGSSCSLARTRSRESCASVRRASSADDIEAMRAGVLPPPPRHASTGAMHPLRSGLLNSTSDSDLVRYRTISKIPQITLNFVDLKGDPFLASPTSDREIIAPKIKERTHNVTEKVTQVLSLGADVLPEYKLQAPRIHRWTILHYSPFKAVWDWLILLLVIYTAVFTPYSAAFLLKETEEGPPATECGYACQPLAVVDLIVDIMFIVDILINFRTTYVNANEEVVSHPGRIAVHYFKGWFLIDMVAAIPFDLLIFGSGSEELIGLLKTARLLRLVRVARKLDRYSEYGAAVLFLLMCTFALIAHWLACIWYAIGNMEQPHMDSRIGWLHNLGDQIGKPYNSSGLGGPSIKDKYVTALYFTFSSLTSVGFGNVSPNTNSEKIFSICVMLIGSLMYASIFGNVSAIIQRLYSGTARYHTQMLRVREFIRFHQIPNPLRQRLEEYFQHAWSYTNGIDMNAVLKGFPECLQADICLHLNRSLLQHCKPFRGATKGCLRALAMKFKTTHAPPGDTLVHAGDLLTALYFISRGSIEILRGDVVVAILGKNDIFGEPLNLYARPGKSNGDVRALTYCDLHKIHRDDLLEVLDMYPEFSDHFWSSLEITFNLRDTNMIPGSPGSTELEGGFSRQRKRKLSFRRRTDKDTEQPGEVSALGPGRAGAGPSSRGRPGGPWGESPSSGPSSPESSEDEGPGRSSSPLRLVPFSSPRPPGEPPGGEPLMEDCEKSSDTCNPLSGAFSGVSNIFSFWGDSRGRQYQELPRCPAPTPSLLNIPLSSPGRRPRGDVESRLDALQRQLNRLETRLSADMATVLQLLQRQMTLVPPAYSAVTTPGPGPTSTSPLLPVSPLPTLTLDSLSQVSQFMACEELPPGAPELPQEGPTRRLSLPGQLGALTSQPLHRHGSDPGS

[5] = target: T1, Voltage-dependent T-type calcium channel subunit alpha-1G (Homo sapiens, UniProt O43497); assay: Inhibition of T-type calcium channel alpha1G expressed in human HEK293 cells assessed as KCl-induced depolarization at 10 uM after 60 mins by FDSS6000 assay; assay type: cell-based
T1 sequence (O43497 whole entry): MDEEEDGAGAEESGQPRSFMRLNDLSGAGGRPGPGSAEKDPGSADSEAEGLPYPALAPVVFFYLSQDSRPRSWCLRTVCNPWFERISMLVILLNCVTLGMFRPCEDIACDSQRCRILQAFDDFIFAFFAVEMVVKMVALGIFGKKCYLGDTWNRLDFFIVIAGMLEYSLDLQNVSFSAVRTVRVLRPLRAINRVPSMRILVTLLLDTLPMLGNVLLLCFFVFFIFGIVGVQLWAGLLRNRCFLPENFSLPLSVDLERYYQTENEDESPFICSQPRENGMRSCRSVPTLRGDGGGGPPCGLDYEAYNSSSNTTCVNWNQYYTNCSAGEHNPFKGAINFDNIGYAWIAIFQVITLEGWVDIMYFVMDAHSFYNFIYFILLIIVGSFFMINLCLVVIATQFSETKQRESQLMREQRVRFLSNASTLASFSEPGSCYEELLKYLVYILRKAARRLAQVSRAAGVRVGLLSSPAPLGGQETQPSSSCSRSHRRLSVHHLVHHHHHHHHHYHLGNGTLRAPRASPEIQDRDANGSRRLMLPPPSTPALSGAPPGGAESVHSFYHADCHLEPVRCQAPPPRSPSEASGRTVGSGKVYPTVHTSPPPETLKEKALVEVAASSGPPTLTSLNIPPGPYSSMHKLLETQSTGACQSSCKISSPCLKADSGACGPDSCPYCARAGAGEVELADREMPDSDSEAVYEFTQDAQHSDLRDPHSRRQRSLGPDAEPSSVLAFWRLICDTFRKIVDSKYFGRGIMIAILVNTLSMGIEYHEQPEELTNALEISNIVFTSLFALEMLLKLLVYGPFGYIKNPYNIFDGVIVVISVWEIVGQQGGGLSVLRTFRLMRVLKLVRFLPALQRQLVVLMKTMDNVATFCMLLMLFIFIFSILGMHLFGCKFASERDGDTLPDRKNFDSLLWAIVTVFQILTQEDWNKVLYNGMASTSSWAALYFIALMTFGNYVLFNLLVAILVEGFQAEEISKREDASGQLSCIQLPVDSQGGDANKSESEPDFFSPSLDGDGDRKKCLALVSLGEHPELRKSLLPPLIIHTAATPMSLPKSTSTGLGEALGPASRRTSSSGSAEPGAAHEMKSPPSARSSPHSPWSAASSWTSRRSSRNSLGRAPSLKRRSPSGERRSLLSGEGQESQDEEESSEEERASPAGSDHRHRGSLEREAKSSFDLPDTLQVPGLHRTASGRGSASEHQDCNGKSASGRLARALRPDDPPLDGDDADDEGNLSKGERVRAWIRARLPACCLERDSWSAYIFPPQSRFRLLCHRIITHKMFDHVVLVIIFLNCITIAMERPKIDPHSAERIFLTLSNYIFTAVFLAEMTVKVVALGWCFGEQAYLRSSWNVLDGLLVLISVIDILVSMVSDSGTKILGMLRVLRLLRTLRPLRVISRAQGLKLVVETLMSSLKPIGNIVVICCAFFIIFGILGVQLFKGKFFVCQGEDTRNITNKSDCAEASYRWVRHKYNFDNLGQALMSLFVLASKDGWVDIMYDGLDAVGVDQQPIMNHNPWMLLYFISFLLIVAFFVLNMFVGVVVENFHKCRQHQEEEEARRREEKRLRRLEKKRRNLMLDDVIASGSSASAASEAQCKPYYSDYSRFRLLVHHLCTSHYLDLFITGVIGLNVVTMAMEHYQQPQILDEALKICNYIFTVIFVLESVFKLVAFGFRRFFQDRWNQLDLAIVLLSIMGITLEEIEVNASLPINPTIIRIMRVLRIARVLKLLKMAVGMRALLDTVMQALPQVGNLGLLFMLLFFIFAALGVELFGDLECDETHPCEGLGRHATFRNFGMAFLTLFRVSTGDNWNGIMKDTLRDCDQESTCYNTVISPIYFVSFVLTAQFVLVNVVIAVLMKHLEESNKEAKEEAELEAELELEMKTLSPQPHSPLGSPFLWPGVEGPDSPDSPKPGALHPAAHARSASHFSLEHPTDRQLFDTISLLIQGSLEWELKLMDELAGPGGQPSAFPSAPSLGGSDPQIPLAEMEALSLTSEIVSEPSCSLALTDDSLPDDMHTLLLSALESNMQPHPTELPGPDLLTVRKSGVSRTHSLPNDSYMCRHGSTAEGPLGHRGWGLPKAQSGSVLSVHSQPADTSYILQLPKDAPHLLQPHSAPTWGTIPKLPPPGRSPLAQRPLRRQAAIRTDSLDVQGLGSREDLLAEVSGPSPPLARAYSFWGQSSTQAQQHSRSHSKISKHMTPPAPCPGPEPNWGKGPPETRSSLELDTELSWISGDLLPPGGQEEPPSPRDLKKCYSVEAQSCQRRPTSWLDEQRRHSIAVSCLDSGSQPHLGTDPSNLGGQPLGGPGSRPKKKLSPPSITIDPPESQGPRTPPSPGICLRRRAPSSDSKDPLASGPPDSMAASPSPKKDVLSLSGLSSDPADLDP

[6] = target: T1, Voltage-dependent T-type calcium channel subunit alpha-1G; assay: Inhibition of T-type calcium channel alpha1G expressed in human HEK293 cells assessed as KCl-induced depolarization after 60 mins by FDSS6000 assay; assay type: cell-based

Row | Structure (SMILES) | IC50 [4] [nM] | inhibition [5] [%] | other results
1 | NCC1(CC(=O)O)CCCCC1 | – | – | Activity (Rattus norvegicus [1]): Active; inhibition (Rattus norvegicus [2]): Active
2 | COc1cc(OC)cc(C(=O)NCC2(C#N)CCN(CCc3ccccc3)CC2)c1 | 1570 | 61.9 | Stability [3]: Unstable
3 | COc1cc(OC)cc(C(=O)NCC2(C#N)CCN(Cc3ccccc3C(F)(F)F)CC2)c1 | 4760 | 45.4 | –
4 | COc1ccccc1CN1CCC(C#N)(CNC(=O)c2cc(CC(C)C)n(-c3ccccc3)n2)CC1 | – | 50.9 | –
5 | COc1cc(OC)cc(C(=O)NCC2(C#N)CCN(Cc3ccc(C(F)(F)F)cc3)CC2)c1 | – | 13.9 | –
6 | COC(=O)C1(CNC(=O)c2cc(Cl)cc(Cl)c2)CCN(Cc2ccccc2C(F)(F)F)CC1 | – | 44.1 | –
7 | COC(=O)C1(CNC(=O)c2cc(Cl)cc(Cl)c2)CCN(Cc2ccc(OC)cc2)CC1 | – | 74.5 | –
8 | CC(C)Cc1cc(C(=O)NCC2(C#N)CCN(Cc3ccccc3C(F)(F)F)CC2)nn1-c1ccccc1 | 4760 | 45.4 | –
9 | COC(=O)C1(CNC(=O)c2cc(OC)cc(OC)c2)CCN(Cc2ccc(C(F)(F)F)cc2)CC1 | – | 64.3 | Stability [3]: Unstable; IC50 [6]: 4180 nM
10 | COC(=O)C1(CNC(=O)c2cc(OC)cc(OC)c2)CCN(Cc2ccc(OC)cc2)CC1 | 480 | 59 | –
11 | COC(=O)C1(CNC(=O)c2cc(Cl)cc(Cl)c2)CCN(Cc2cccc(C(F)(F)F)c2)CC1 | – | 72 | –
12 | COc1cccc(CN2CCC(C#N)(CNC(=O)c3cc(Cl)cc(Cl)c3)CC2)c1 | – | 8.33 | –
13 | COC(=O)C1(CNC(=O)c2cc(Cl)cc(Cl)c2)CCN(CCc2ccccc2)CC1 | – | 77.2 | –
14 | COC(=O)C1(CNC(=O)c2cc(Cl)cc(Cl)c2)CCN(CC2=Cc3ccccc3OC2(C)C)CC1 | 13800 | 33.9 | –
15 | N#CC1(CNC(=O)c2cc(Cl)cc(Cl)c2)CCN(Cc2ccc(C(F)(F)F)cc2)CC1 | – | 8.7 | –
16 | COC(=O)C1(CNC(=O)c2cc(OC)cc(OC)c2)CCN(Cc2ccccc2OC)CC1 | 1900 | 46.8 | –
17 | COc1cccc(CN2CCC(C#N)(CNC(=O)c3cc(CC(C)C)n(-c4ccccc4)n3)CC2)c1 | 1500 | 60.4 | –
18 | CC(C)Cc1cc(C(=O)NCC2(C#N)CCN(CCc3ccccc3)CC2)nn1-c1ccccc1 | – | 61.9 | –
19 | COC(=O)C1(CNC(=O)c2cc(OC)cc(OC)c2)CCN(Cc2cccc(C(F)(F)F)c2)CC1 | 2800 | 72 | Stability [3]: Unstable
20 | N#CC1(CNC(=O)c2cc(Cl)cc(Cl)c2)CCN(CCc2ccccc2)CC1 | 360 | 71.8 | –
21 | N#CC1(CNC(=O)c2cc(Cl)cc(Cl)c2)CCN(Cc2ccccc2C(F)(F)F)CC1 | – | 9.99 | –

Row | Structure (SMILES) | IC50 [4] [nM] | inhibition [5] [%] | other results
22 | COc1cccc(CN2CCC(C#N)(CNC(=O)c3cc(OC)cc(OC)c3)CC2)c1 | – | 60.4 | –
23 | COc1ccc(CN2CCC(C#N)(CNC(=O)c3cc(CC(C)C)n(-c4ccccc4)n3)CC2)cc1 | – | 53 | –
24 | COc1ccc(CN2CCC(C#N)(CNC(=O)c3cc(OC)cc(OC)c3)CC2)cc1 | – | 53 | –
25 | COc1cc(OC)cc(C(=O)NCC2(C(=O)O)CCN(Cc3ccc(C(F)(F)F)cc3)CC2)c1.Cl | – | – | Stability [3]: Stable; Activity (Rattus norvegicus [1]): Active; IC50 [6]: 7310 nM; inhibition (Rattus norvegicus [2]): Active
26 | CC(C)Cc1cc(C(=O)NCC2(C#N)CCN(Cc3cccc(C(F)(F)F)c3)CC2)nn1-c1ccccc1 | – | 15.8 | –
27 | COC(=O)C1(CNC(=O)c2cc(OC)cc(OC)c2)CCN(CC2=Cc3ccccc3OC2(C)C)CC1 | – | 58 | –
28 | CC1(C)Oc2ccccc2C=C1CN1CCC(C#N)(CNC(=O)c2cc(Cl)cc(Cl)c2)CC1 | – | 13.6 | –
29 | COC(=O)C1(CNC(=O)c2cc(OC)cc(OC)c2)CCN(CCc2ccccc2)CC1 | – | 65 | –
30 | COc1cc(OC)cc(C(=O)NCC2(C#N)CCN(Cc3ccccc3OC)CC2)c1 | 920 | 50.9 | –
31 | COC(=O)C1(CNC(=O)c2cc(Cl)cc(Cl)c2)CCN(Cc2cccc(OC)c2)CC1 | 360 | 73 | –
32 | CC(C)Cc1cc(C(=O)NCC2(C#N)CCN(Cc3ccc(C(F)(F)F)cc3)CC2)nn1-c1ccccc1 | – | 13.9 | –
33 | COc1cc(OC)cc(C(=O)NCC2(C#N)CCN(CC3=Cc4ccccc4OC3(C)C)CC2)c1 | 4730 | 44.3 | –
34 | COc1ccccc1CN1CCC(C#N)(CNC(=O)c2cc(Cl)cc(Cl)c2)CC1 | – | 19.3 | –
35 | COc1cc(OC)cc(C(=O)NCC2(C#N)CCN(Cc3cccc(C(F)(F)F)c3)CC2)c1 | – | 15.8 | –
36 | COC(=O)C1(CNC(=O)c2cc(OC)cc(OC)c2)CCN(Cc2ccccc2C(F)(F)F)CC1 | 4980 | 63.6 | Stability [3]: Unstable
37 | N#CC1(CNC(=O)c2cc(Cl)cc(Cl)c2)CCN(Cc2cccc(C(F)(F)F)c2)CC1 | – | 8.76 | –
38 | CC(C)Cc1cc(C(=O)NCC2(C#N)CCN(CC3=Cc4ccccc4OC3(C)C)CC2)nn1-c1ccccc1 | 4730 | 44.3 | –
39 | COC(=O)C1(CNC(=O)c2cc(OC)cc(OC)c2)CCN(Cc2cccc(OC)c2)CC1 | 310 | 56.2 | –
40 | COc1ccc(CN2CCC(C#N)(CNC(=O)c3cc(Cl)cc(Cl)c3)CC2)cc1 | – | 16.1 | –
41 | COC(=O)C1(CNC(=O)c2cc(Cl)cc(Cl)c2)CCN(Cc2ccccc2OC)CC1 | 160 | 68.5 | –
42 | COC(=O)C1(CNC(=O)c2cc(Cl)cc(Cl)c2)CCN(Cc2ccc(C(F)(F)F)cc2)CC1 | 290 | 43.3 | –
